From ChEMBL document CHEMBL3769372, “Specific Inhibitors of HIV Capsid Assembly Binding to the C-Terminal Domain of the Capsid Protein: Evaluation of 2-Arylquinazolines as Potential Antiviral Compounds” (J Med Chem, 2016)
Each block holds one compound with its values, some of them ahead of it. Residues, ends and D or L forms follow the SMILES beside them.

What was measured:
[1] = biological target: T1, Structural capsid protein (Human immunodeficiency virus 1, UniProt Q76129); assay: Binding affinity to recombinant N-terminal GST-tagged HIV1 NL4-3 capsid C-terminal domain (146 to 231 residues) incubated for 2 hrs by alphascreen assay
Method in brief: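 AlphaScreen competition: GST-fused CA (60 nM) on glutathione acceptor beads and biotinylated peptide (30 nM) on streptavidin donor beads, beads 10 µg/ml. Buffer was PBS, 0.05% Tween 20, 2 mM DTT. Compounds were titrated 0.2–200 µM and incubated 2 h at RT, with emission read at 520–620 nm. Inhibition was normalized to DMSO-only (max) and buffer (min) controls.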

[2] = system: Human immunodeficiency virus 1; assay: Antiviral activity against HIV1 NL4-3 infected in human TZM-bl cells assessed as inhibition of viral replication administered 6 hrs postinfection measured 48 hrs by luciferase reporter gene assay; format: functional, organism-based; settings: Human immunodeficiency virus 1, NL4-3, TZM-bl
Method in brief: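 TZM-bl cells infected with NL4-3 stock (from MT-4 co-culture) at MOI 1; at 6 h p.i. medium replaced with DMEM containing compound, refreshed at 30 h p.i.; supernatants collected at 52 h p.i. and titrated on fresh TZM-bl cells; infection read by luciferase at 48 h p.i.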

[3] = Cytotoxicity against human TZM-bl cells assessed as cell viability at 10 uM after 48 hrs by MTS assay relative to control; format: cell-based; settings: read-out: Activity
Method in brief: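 TZM-bl cells (DMEM, 10% FBS, 10 mM HEPES) incubated with compound at 37 °C, 5% CO2 for 48 h in parallel with the infectivity assay; viability by MTS read-out. Tested in triplicate at 10 µM final, with titration 0.625–20 µM; values normalized to DMSO-only treated cells.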

[4] = biological target: T1, Structural capsid protein; assay: Binding affinity to HIV1 NL4-3 capsid at 25 degC by isothermal titration calorimetry
Method in brief: (§1)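 ITC at 25 °C (Auto-iTC200) in 30 mM MES pH 6.0, 10% glycerol, 2 mM 2-mercaptoethanol, 2% DMSO. Protein and peptide concentrations were set by HPLC amino acid analysis. 320–350 µM peptide ligand was injected in 2 µl steps into 23–33 µM protein until saturated. A buffer-only injection control was run, and titrations were repeated in two buffers of differing ionization enthalpy.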

[5] = biological target: T1, Structural capsid protein; assay: Binding affinity to HIV1 NL4-3 capsid C-terminal domain (146 to 231 residues) by isothermal titration calorimetry; method in brief: as §1
[6] = biological target: T1, Structural capsid protein; assay: Binding affinity to full length HIV1 NL4-3 capsid (1 to 231 residues) by isothermal titration calorimetry; method in brief: as §1
[7] = Binding affinity to recombinant HIV1 NL4-3 capsid Y169A mutant by isothermal titration calorimetry; design: species or system Human immunodeficiency virus 1
Method in brief: (§2)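 Point mutants made by PCR, expressed solubly in E. coli BL21(DE3)RIL, enriched by ammonium sulphate fractionation (20–50%), then MonoS cation exchange (pH 5.5) and Superdex75 gel filtration. Binding by ITC at 25 °C in 30 mM MES pH 6.0, 10% glycerol, 2 mM 2-mercaptoethanol, 2% DMSO. 320–350 µM peptide ligand was injected in 2 µl steps into 23–33 µM protein, with a buffer-only control.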

[8] = Binding affinity to recombinant HIV1 NL4-3 capsid N183A mutant by isothermal titration calorimetry; design: species or system Human immunodeficiency virus 1; method in brief: as §2
[9] = Binding affinity to recombinant HIV1 NL4-3 capsid E187A mutant by isothermal titration calorimetry; design: species or system Human immunodeficiency virus 1; method in brief: as §2
[10] = Binding affinity to recombinant HIV1 NL4-3 capsid L211A mutant by isothermal titration calorimetry; design: species or system Human immunodeficiency virus 1; method in brief: as §2
[11] = Binding affinity to recombinant HIV1 NL4-3 capsid L211S mutant by isothermal titration calorimetry; design: species or system Human immunodeficiency virus 1; method in brief: as §2
[12] = system: Human immunodeficiency virus 1; assay: Selectivity ratio of Kd for recombinant HIV1 NL4-3 capsid Y169A mutant to Kd for full length HIV1 capsid (1 to 231 residues)
Method in brief: (§3)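 Ratio of ITC-derived KD for each mutant CA to KD for wild-type CA. Titrations were at 25 °C in 30 mM MES pH 6.0, 10% glycerol, 2 mM 2-mercaptoethanol, 2% DMSO. Peptide ligand (320–350 µM) was injected into 23–33 µM protein, with a buffer-only control.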

[13] = system: Human immunodeficiency virus 1; assay: Selectivity ratio of Kd for recombinant HIV1 NL4-3 capsid N183A mutant to Kd for full length HIV1 capsid (1 to 231 residues); method in brief: as §3
[14] = system: Human immunodeficiency virus 1; assay: Selectivity ratio of Kd for recombinant HIV1 NL4-3 capsid E187A mutant to Kd for full length HIV1 capsid (1 to 231 residues); method in brief: as §3
[15] = system: Human immunodeficiency virus 1; assay: Selectivity ratio of Kd for recombinant HIV1 NL4-3 capsid L211A mutant to Kd for full length HIV1 capsid (1 to 231 residues); method in brief: as §3
[16] = system: Human immunodeficiency virus 1; assay: Selectivity ratio of Kd for recombinant HIV1 NL4-3 capsid L211S mutant to Kd for full length HIV1 capsid (1 to 231 residues); method in brief: as §3
[17] = biological target: T1, Structural capsid protein; assay: Binding affinity to full length HIV1 NL4-3 dimeric capsid (1 to 231 residues) by isothermal titration calorimetry
Method in brief: (§4)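 VP-ITC at 25 °C in 30 mM MES pH 6.0 with 10% glycerol, 2 mM 2-mercaptoethanol and 2% DMSO; protein concentrations by HPLC amino acid analysis. Ligand concentration was estimated by UV spectra after centrifugation to remove precipitate. 9 µl aliquots of 31 µM ligand went into 3.9 µM CA dimer or 3.1 µM CA CTD dimer to saturation. Ligand-into-buffer heat was subtracted.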

[18] = biological target: T1, Structural capsid protein; assay: Binding affinity to HIV1 NL4-3 dimeric capsid C-terminal domain (146 to 231 residues) by isothermal titration calorimetry; method in brief: as §4

T1 sequence (Q76129 whole entry, the tested form may be a part): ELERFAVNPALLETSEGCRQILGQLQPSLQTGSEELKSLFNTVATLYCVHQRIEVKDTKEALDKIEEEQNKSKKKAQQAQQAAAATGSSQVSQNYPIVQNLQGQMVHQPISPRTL

Structure (SMILES): N#Cc1ccc(Nc2nc(-c3ccncc3)nc3ccccc23)cc1
- IC50 [1]: 4 µM
- IC50 [2]: > 10 µM
- viability at 48 h, 10 µM [3]: 96%

Structure (SMILES): O=C(NCCO)c1ccc(Nc2nc(-c3cccnc3)nc3ccccc23)cc1
- IC50 [1]: > 100 µM
- IC50 [2]: > 10 µM
- viability at 48 h, 10 µM [3]: 100%

Structure (SMILES): CCNS(=O)(=O)c1ccc(Nc2nc(-c3cccnc3)nc3ccccc23)cc1
- IC50 [1]: > 100 µM
- IC50 [2]: > 10 µM
- viability at 48 h, 10 µM [3]: 97%

Structure (SMILES): CCOC(=O)c1ccc(Nc2nc(-c3cccnc3C)nc3ccccc23)cc1
- IC50 [1]: 14 µM
- IC50 [2]: > 10 µM
- viability at 48 h, 10 µM [3]: 100%

Structure (SMILES): O=C(O)c1ccc(-c2nc(-c3ccccc3)c(-c3ccccc3)[nH]2)cc1
- Kd [4]: 85 µM

Structure (SMILES): C[S+]([O-])c1ccc(Nc2nc(-c3ccncc3)nc3ccccc23)cc1 (stereo not drawn)
- IC50 [1]: > 100 µM
- IC50 [2]: > 10 µM
- viability at 48 h, 10 µM [3]: 98%

Structure (SMILES): CC(=O)c1ccc(Nc2nc(-c3cccnc3)nc3ccccc23)cc1
- IC50 [1]: 14 µM
- IC50 [2]: 8 µM
- viability at 48 h, 10 µM [3]: 93%

Structure (SMILES): OC(c1ccc(Nc2nc(-c3cccnc3)nc3ccccc23)cc1)(C(F)(F)F)C(F)(F)F
- IC50 [1]: > 100 µM
- viability at 48 h, 10 µM [3]: 46%

Structure (SMILES): CC(O)c1ccc(Nc2nc(-c3cccnc3)nc3ccccc23)cc1 (stereo not drawn)
- IC50 [1]: > 100 µM
- IC50 [2]: > 10 µM
- viability at 48 h, 10 µM [3]: 98%

Structure (SMILES): CCOC(=O)c1ccc(Nc2nc(-c3cccnc3)nc3ccccc23)cc1
- IC50 [1]: 47 µM
- IC50 [2]: 4.7 µM
- viability at 48 h, 10 µM [3]: 84%

Structure (SMILES): O=C(c1ccc(Nc2nc(-c3cccnc3)nc3ccccc23)cc1)C(F)(F)F
- IC50 [1]: > 100 µM
- viability at 48 h, 10 µM [3]: 62%

Structure (SMILES): NS(=O)(=O)c1ccc(Nc2nc(-c3cccnc3)nc3ccccc23)cc1
- IC50 [1]: 80 µM
- IC50 [2]: > 10 µM
- viability at 48 h, 10 µM [3]: 98%

Structure (SMILES): CCOC(=O)c1cccc(Nc2nc(-c3ccncc3)nc3ccccc23)c1
- IC50 [1]: 21 µM
- IC50 [2]: 5.3 µM
- viability at 48 h, 10 µM [3]: 96%

Structure (SMILES): CCOC(=O)c1cccc(Nc2nc(-c3cccnc3)nc3ccccc23)c1
- IC50 [1]: 68 µM
- IC50 [2]: 5 µM
- viability at 48 h, 10 µM [3]: 83%

Structure (SMILES): NC(=O)c1ccc(Nc2nc(-c3ccncc3)nc3ccccc23)cc1
- IC50 [1]: > 100 µM
- IC50 [2]: > 10 µM
- viability at 48 h, 10 µM [3]: 97%

Structure (SMILES): CONC(=O)c1ccc(Nc2nc(-c3cccnc3)nc3ccccc23)cc1
- IC50 [1]: 63 µM
- IC50 [2]: > 10 µM
- viability at 48 h, 10 µM [3]: 99%

Structure (SMILES): CC(=O)c1ccc(Nc2nc(-c3ccncc3)nc3ccccc23)cc1
- IC50 [1]: 9 µM
- IC50 [2]: 4.6 µM
- viability at 48 h, 10 µM [3]: 96%

Structure (SMILES): CON(C)C(=O)c1ccc(Nc2nc(-c3cccnc3)nc3ccccc23)cc1
- IC50 [1]: 37 µM
- IC50 [2]: > 10 µM
- viability at 48 h, 10 µM [3]: 97%

- IC50 [2]: 10 µM
Structure (SMILES): CSc1ccc(Nc2nc(-c3ccncc3)nc3ccccc23)cc1
- viability at 48 h, 10 µM [3]: 95%

Structure (SMILES): CC(=O)c1cccc(Nc2nc(-c3cccnc3)nc3ccccc23)c1
- IC50 [1]: 30 µM
- IC50 [2]: 8 µM
- viability at 48 h, 10 µM [3]: 89%

Structure (SMILES): CCOC(=O)Cc1ccc(Nc2nc(-c3cccnc3)nc3ccccc23)cc1
- IC50 [1]: > 100 µM
- IC50 [2]: > 10 µM
- viability at 48 h, 10 µM [3]: 98%

Structure (SMILES): CC[C@H](C)[C@H](N)C(=O)N[C@H](C(=O)N[C@@H](Cc1ccccc1)C(=O)N[C@@H](CCC(=O)O)C(=O)N[C@@H](CC(=O)O)C(=O)N[C@@H](CC(C)C)C(=O)N[C@@H](CC(C)C)C(=O)N[C@@H](CC(=O)O)C(=O)N[C@@H](Cc1ccc(O)cc1)C(=O)N[C@@H](Cc1ccc(O)cc1)C(=O)NCC(=O)N1CCC[C@H]1C(N)=O)[C@@H](C)O (H-ITFEDLLDYYGP-NH2)
- Kd [5]: 3 µM
- Kd [6]: 4 µM
- Kd [7]: 13 µM
- Kd [8]: 53 µM
- Kd [9]: 5 µM
- Kd [10]: 15 µM
- Kd [11]: 84 µM
- Selectivity ratio [12]: 3
- Selectivity ratio [13]: 13
- Selectivity ratio [14]: 1
- Selectivity ratio [15]: 4
- Selectivity ratio [16]: 21

Structure (SMILES): O=C(O)c1ccc(Nc2nc(-c3ccncc3)nc3ccccc23)cc1
- IC50 [1]: > 100 µM
- IC50 [2]: > 10 µM
- viability at 48 h, 10 µM [3]: 98%

Structure (SMILES): O=C(NCCF)c1ccc(Nc2nc(-c3cccnc3)nc3ccccc23)cc1
- IC50 [1]: 3 µM
- IC50 [2]: > 10 µM
- viability at 48 h, 10 µM [3]: 90%

Structure (SMILES): CS(=O)(=O)c1ccc(Nc2nc(-c3ccncc3)nc3ccccc23)cc1
- IC50 [1]: > 100 µM
- IC50 [2]: > 10 µM
- viability at 48 h, 10 µM [3]: 97%

Structure (SMILES): CCOC(=O)c1ccccc1Nc1nc(-c2ccncc2)nc2ccccc12
- IC50 [1]: 37 µM
- IC50 [2]: > 10 µM
- viability at 48 h, 10 µM [3]: 97%

Structure (SMILES): CCNC(=O)c1ccc(Nc2nc(-c3cccnc3)nc3ccccc23)cc1
- IC50 [1]: > 100 µM
- IC50 [2]: > 10 µM
- viability at 48 h, 10 µM [3]: 97%

Structure (SMILES): OC(c1ccc(Nc2nc(-c3cccnc3)nc3ccccc23)cc1)C(F)(F)F (stereo not drawn)
- IC50 [1]: > 100 µM
- IC50 [2]: 10 µM
- viability at 48 h, 10 µM [3]: 87%

Structure (SMILES): CCOC(=O)c1ccc(Nc2nc(-c3ccncc3)nc3ccccc23)cc1
- IC50 [1]: 8 µM
- IC50 [2]: > 10 µM
- viability at 48 h, 10 µM [3]: 96%
- Kd [6]: 0.14 µM
- Kd [8]: 0.89 µM
- Kd [11]: 1.9 µM
- Kd [17]: 0.14 µM
- Kd [18]: 0.038 µM
- Selectivity ratio [13]: 7
- Selectivity ratio [16]: 14
